This note sets out measurements from ChEMBL document CHEMBL1154727, “Cytotoxic activity of 3-(5-phenyl-3H-[1,2,4]dithiazol-3-yl)chromen-4-ones and 4-oxo-4H-chromene-3-carbothioic acid N-phenylamides” (Eur J Med Chem, 2010).

What is called pIC50 is −log10 of the IC50, conventionally taken in molar units.

For test [1], the system named is COLO 205. The experiment in a line: Growth inhibition of human COLO205 cells at 100 uM after 48 hrs by sulforhodamine B assay. The format is functional. To be noted: COLO 205, 48 h, read-out: GI. In a few lines: (§1)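 Cells kept in RPMI-1640 with 10% FBS, penicillin and streptomycin; trypan blue viability check beforehand. Seeded at 1 × 10^4 cells/well, 24 h at 37 °C, 5% CO2, then treated in quadruplicate for 48 h. Compounds diluted in medium with 50 µg/ml gentamycin; single test level 100 µM. TCA fixation at 4 °C for 1 h, SRB stain, Tris pH 10.5 solubilization, OD 540 nm. IC50 taken as the mean from dose-response curves.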
In general terms: The SRB assay estimates cell density from bound dye.

Test [2] concerns PC-3. Put plainly: Growth inhibition of human PC3 cells at 100 uM after 48 hrs by sulforhodamine B assay. Particulars: PC-3, 48 h, read-out: GI. It is filed as functional. In a few lines:
as §1

Test [3] deals with A549. The experiment in a line: Growth inhibition of human A549 cells at 100 uM after 48 hrs by sulforhodamine B assay. The format is functional. Particulars: A549, 48 h, read-out: GI. In a few lines: as §1
For test [4], the system named is HEp-2. The experiment in a line: Growth inhibition of human Hep2 cells at 100 uM after 48 hrs by sulforhodamine B assay. It is filed as functional. To be noted: HEp-2, 48 h, read-out: GI. In a few lines:
as §1

The test system of test [5] is IMR-32. Put plainly: Growth inhibition of human IMR32 cells at 100 uM after 48 hrs by sulforhodamine B assay. It is filed as functional. To be noted: IMR-32, 48 h, read-out: GI. In a few lines: as §1
For test [6], the system named is COLO 205. Put plainly: Growth inhibition of human COLO205 cells after 48 hrs by sulforhodamine B assay. It is filed as functional, cell-based. To be noted: COLO 205, 48 h. In a few lines:
as §1

In test [7] the test system is PC-3. Put plainly: Growth inhibition of human PC3 cells after 48 hrs by sulforhodamine B assay. To be noted: PC-3, 48 h. The format is functional, cell-based. In a few lines: as §1
The subject of test [8] is A549. The experiment in a line: Growth inhibition of human A549 cells after 48 hrs by sulforhodamine B assay. The format is functional, cell-based. Particulars: A549, 48 h. In a few lines:
as §1

The subject of test [9] is HEp-2. Put plainly: Growth inhibition of human Hep2 cells after 48 hrs by sulforhodamine B assay. The format is functional, cell-based. To be noted: HEp-2, 48 h. In a few lines: as §1
In test [10] the test system is IMR-32. The experiment in a line: Growth inhibition of human IMR32 cells after 48 hrs by sulforhodamine B assay. The format is functional, cell-based. Particulars: IMR-32, 48 h. In a few lines:
as §1

Test [11] relates to OVCAR-5 (human). Put plainly: Growth inhibition of human OVCAR-5 cells after 48 hrs by sulforhodamine B assay. Particulars: OVCAR-5, 48 h.
For test [12], the system named is OVCAR-5 (human). Put plainly: Growth inhibition of human OVCAR-5 cells at 100 uM after 48 hrs by sulforhodamine B assay. To be noted: OVCAR-5, 48 h, read-out: GI.
The subject of test [13] is COLO 205. Put plainly: Growth inhibition of human COLO205 cells at 20 uM after 48 hrs by sulforhodamine B assay. The format is functional. To be noted: COLO 205, 48 h, read-out: GI. In a few lines: (§2)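 Cells kept in RPMI-1640 with 10% FBS, penicillin and streptomycin; viability checked by trypan blue before use. Seeded at 1 × 10^4 cells/well, 24 h at 37 °C in 5% CO2, then compound (diluted in medium with gentamycin) added in quadruplicate for 48 h. Cells fixed with cold 50% TCA at 4 °C for 1 h, stained with 0.4% SRB, dye dissolved in 10 mM Tris pH 10.5, OD read at 540 nm.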

The subject of test [14] is PC-3. Put plainly: Growth inhibition of human PC3 cells at 20 uM after 48 hrs by sulforhodamine B assay. It is filed as functional. To be noted: PC-3, 48 h, read-out: GI. In a few lines: as §2
Test [15] deals with OVCAR-3. Put plainly: Growth inhibition of human OVCAR-3 cells at 20 uM after 48 hrs by sulforhodamine B assay. It is filed as functional. Particulars: OVCAR-3, 48 h, read-out: GI. In a few lines:
as §2

In test [16] the test system is COLO 205. Put plainly: Growth inhibition of human COLO205 cells at 10 uM after 48 hrs by sulforhodamine B assay. The format is functional. To be noted: COLO 205, 48 h, read-out: GI. In a few lines: (§3)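 Cells grown in RPMI-1640 with 10% FBS and antibiotics, plated at 1 × 10^4 cells/well for 24 h at 37 °C, 5% CO2. Agents diluted in gentamycin-containing medium, then added in quadruplicate for 48 h. Cells fixed with cold TCA at 4 °C for 1 h, stained with 0.4% SRB, and dye dissolved in 10 mM Tris pH 10.5; absorbance read at 540 nm.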

Test [17] deals with PC-3. Put plainly: Growth inhibition of human PC3 cells at 10 uM after 48 hrs by sulforhodamine B assay. It is filed as functional. To be noted: PC-3, 48 h, read-out: GI. In a few lines: as §3
Test [18] has as its system OVCAR-5 (human). The experiment in a line: Growth inhibition of human OVCAR-5 cells at 10 uM after 48 hrs by sulforhodamine B assay. To be noted: OVCAR-5, 48 h, read-out: GI.
Test [19] relates to A549. Put plainly: Growth inhibition of human A549 cells at 10 uM after 48 hrs by sulforhodamine B assay. To be noted: A549, 48 h, read-out: GI. The format is functional. In a few lines:
as §3

Test [20] concerns HEp-2. Put plainly: Growth inhibition of human Hep2 cells at 10 uM after 48 hrs by sulforhodamine B assay. It is filed as functional. Particulars: HEp-2, 48 h, read-out: GI. In a few lines:
as §3

For test [21], the system named is IMR-32. Put plainly: Growth inhibition of human IMR32 cells at 10 uM after 48 hrs by sulforhodamine B assay. It is filed as functional. To be noted: IMR-32, 48 h, read-out: GI. In a few lines: as §3

pIC50: −log10 of the molar value.

With `O=c1c(C2N=C(c3ccccc3)SS2)coc2ccccc12` (stereo unspecified), the inhibition of growth at 100 µM turned out to be 18% in [1]; 23% in [2]; 42% in [3]; 48% in test [4]; 82% in test [5]; 11% in test [12]. Moreover, the pIC50 in test [6] was below 4.00; in test [7] it was below 4.00; in [8], below 4.00; in test [9] it was below 4.00; in [10] it was 4.78; in [11], below 4.00.
Regarding `O=c1c(C(=S)Nc2ccccc2)coc2cc(Cl)c(Cl)cc12`, the inhibition of growth at 100 µM amounted to 16% in test [1]; 16% in test [2]; 3% in test [3]; 4% in test [4]; 18% in [5]; 2% in test [12]. Further, the pIC50 is below 4.00 in [6]; 4.02 in [7]; 4.15 in test [8]; below 4.00 in [9]; 4.05 in test [10]; below 4.00 in test [11].
Turning to `Cc1ccc2occ(C3N=C(c4ccccc4)SS3)c(=O)c2c1` (stereo unspecified), the inhibition of growth at 100 µM came out at 32% in [1]; 40% in test [2]; 67% in test [3]; 43% in test [4]; 53% in test [5]; 54% in test [12]. For the same molecule, the pIC50 was below 4.00 in test [6]; below 4.00 in test [7]; 4.18 in test [8]; below 4.00 in test [9]; 4.15 in test [10]; 4.03 in [11].
`O=c1c(C2N=C(c3ccccc3)SS2)coc2ccc(F)cc12` (stereo unspecified): the inhibition of growth at 100 µM came out at 37% in test [1]; 32% in test [2]; 55% in test [3]; 51% in test [4]; 75% in [5]; 27% in [12]. In addition, the pIC50 in [6] is below 4.00; in test [7] it was below 4.00; in test [8], 4.04; in test [9], 4.01; in [10] it was 4.84; in test [11] it was below 4.00.
Take `O=c1c(C2N=C(c3ccccc3)SS2)coc2cc(Cl)c(F)cc12` (stereo unspecified): the inhibition of growth at 100 µM in [1] was 45%; in test [2], 76%; in [3], 57%; in [4] it was 52%; in test [5] it was 80%; in test [12], 75%. Further, the pIC50 in test [6] was below 4.00; in test [7], 4.24; in test [8], 4.03; in test [9] it was 4.01; in test [10], 4.25; in [11] it was 4.21.
`O=c1c(C(=S)Nc2ccccc2)coc2ccccc12`: the inhibition of growth at 100 µM was 71% in test [1]; 63% in test [2]; 79% in test [3]; 32% in [4]; 53% in test [5]; 58% in test [12]. The negative-log IC50 (pIC50) in [6] was 4.14; in test [7] it was 4.22; in test [8] it was 4.28; in test [9], below 4.00; in test [10], 4.02; in test [11] it was 4.06.
Turning to `O=c1c(C(=S)Nc2ccccc2)coc2ccc(F)cc12`, the inhibition of growth at 100 µM in test [1] came out at 26%; in [2], 45%; in test [3], 70%; in test [4], 32%; in test [5], 59%; in [12], 49%. The pIC50 in test [6] is below 4.00; in [7] it was below 4.00; in [8], 4.14; in test [9] it was below 4.00; in test [10] it was 4.05; in test [11], below 4.00.
`O=c1c(C(=S)Nc2ccccc2)coc2cc(Cl)ccc12`: the inhibition of growth at 100 µM in test [1] is 38%; in [2], 55%; in test [3] it was 66%; in test [4], 41%; in test [5], 56%; in test [12], 47%. Further, the pIC50 in test [6] is below 4.00; in [7], 4.04; in test [8], 4.20; in test [9] it was below 4.00; in [10] it was 4.03; in test [11], below 4.00.
Turning to `O=c1c(C2N=C(c3ccccc3)SS2)coc2ccc(Cl)cc12` (stereo unspecified), the inhibition of growth at 100 µM in test [1] was 12%; in test [2], 62%; in test [3] it was 73%; in [4], 69%; in test [5] it was 92%; in [12], 71%. The pIC50 is below 4.00 in [6]; 4.28 in test [7]; 4.15 in [8]; 4.13 in [9]; 5.00 in [10]; 4.18 in test [11].
On to `O=c1c(C2N=C(c3ccccc3)SS2)coc2cc(Cl)c(Cl)cc12` (stereo unspecified), for which the inhibition of growth at 100 µM in [1] was determined as 50%; in test [2], 70%; in [3], 52%; in test [4] it was 51%; in [5] it was 77%; in test [12] it was 68%. For the same molecule, the pIC50 in test [6] was below 4.00; in test [7], 4.22; in test [8], 4.02; in test [9], 4.01; in test [10], 4.24; in test [11], 4.19.
Consider `O=c1c(C2N=C(c3ccccc3)SS2)coc2cc(Cl)ccc12` (stereo unspecified), for which the inhibition of growth at 100 µM in test [1] was found to be 57%; in test [2], 81%; in [3] it was 76%; in test [4] it was 31%; in test [5], 53%; in [12] it was 91%. Besides, the pIC50 in [6] is 4.12; in [7] it was 4.42; in test [8], 4.24; in test [9], below 4.00; in [10] it was 4.02; in [11] it was 4.98.
Take `O=c1[nH]cc(F)c(=O)[nH]1` [FLUOROURACIL]: the results for the inhibition of growth at 20 µM in test [13], in test [14] and in test [15] were 12%, 20% and 26%, respectively. In test [6], this molecule had a negative logarithm of the IC50 (pIC50) of 4.68.
Take `CO[C@@]12[C@H](COC(N)=O)C3=C(C(=O)C(C)=C(N)C3=O)N1C[C@@H]1N[C@@H]12` [MITOMYCIN]: the inhibition of growth at 10 µM in test [16] was 44%; in test [17], 41%; in test [18], 65%. The pIC50 in test [7] and in [9] was 5.82 each time.
In the case of `CC(=O)O[C@H]1C(=O)[C@@]2(C)[C@H]([C@H](OC(=O)c3ccccc3)[C@]3(O)C[C@H](OC(=O)[C@H](O)[C@@H](NC(=O)c4ccccc4)c4ccccc4)C(C)=C1C3(C)C)[C@]1(OC(C)=O)CO[C@@H]1C[C@@H]2O` [PACLITAXEL], the figures for the inhibition of growth at 10 µM in test [19], in test [20] and in test [21] were 67%, 55% and 45%, respectively. The pIC50 in test [8] and in test [11] was 5.57 each time.
